Experimental data pooled from the literature.
Protocols differ between the studies behind these lines.
BCHE: Cholinesterase (BCHE, Equus caballus, UniProt P81908)
Tyrosine-protein phosphatase YopH: Tyrosine-protein phosphatase YopH (Yersinia enterocolitica, UniProt P15273)

Structure (SMILES) | target | read-out | action | technique | concentration | quantity | result
COc1cc2c(cc1OC)C(=O)N(CC1CCN(CC3CCNC3)CC1)C2 (centres unmarked) | BCHE | enzyme activity | inhibitor | Ellman | 1 µM | inhibition | -13.6%
COc1ncccc1-c1cnn2ccc(N3CCN(C(=O)OC(C)C)CC3)nc12 | Serine/threonine-protein kinase MRCK alpha (CDC42BPA, Homo sapiens, UniProt Q5VT25) | binding | – | competition with immobilised ligand | 1 µM | remaining binding | 72%
C#Cc1n[nH]c2c(-c3cn(C(C)c4ccccn4)c(=O)[nH]c3=O)cc(F)cc12 (centres unmarked) | Mitogen-activated protein kinase kinase kinase 9 (MAP3K9, Homo sapiens, UniProt P80192) | enzyme activity | inhibitor | – | 1 µM | inhibition | 5%
CCN(CC)CCCC[C@H](NC(=O)[C@H](CC(C)C)NC(=O)[C@H](C)NC(=O)[C@H](Cc1ccccc1)NC(=O)c1ccc(C(C)(C)C)cc1)C(=O)N[C@@H](CO)C(=O)OC | Transcription initiation factor TFIID subunit 1, BD2 (TAF1, Homo sapiens, UniProt P21675) | thermal stability | – | DSF | 25 µM | ΔTm | 0.62 °C
O=S(=O)([O-])[O-].[O]=[V+2] | Tyrosine-protein phosphatase YopH | enzyme activity | inhibitor | – | 25 µM | inhibition | 99.7%
Nc1ncc(-c2nc(N3CCOCC3)nc(N3CCOCC3)n2)c(C(F)F)n1 | Ribosomal protein S6 kinase alpha-3, C-terminal kinase domain (RPS6KA3, Homo sapiens, UniProt P51812) | binding | – | competition with immobilised ligand | 10 µM | remaining binding | 84%
[O]=[V]([S]c1cccc[n+]1[O-])[S]c1cccc[n+]1[O-] | Tyrosine-protein phosphatase YopH | enzyme activity | inhibitor | – | 25 µM | inhibition | 99.5%
COc1cc2c(cc1OC)C(=O)N(CC1CCN(Cc3ccccc3)CC1)C2 | BCHE | enzyme activity | inhibitor | Ellman | 1 µM | inhibition | -4.8%
